Calls of active or inactive are those of the source. The calls are words filed in the database; no cut-off is given here.
Assays:
Rattus norvegicus [1] = organism: Rattus norvegicus; assay: Inhibition of rat intestinal alpha-glucosidase activity at 50 ug
In short: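 Rat intestinal α-glucosidase assayed in vitro. Compound added as 50 µg from a 5 mg/mL DMSO stock. Percent inhibition run in triplicate and given as mean SD.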

Rattus norvegicus [2] = assay: Antihyperglycemic activity in Wistar rat assessed as reduction in postprandial blood glucose rise at 100 mg/kg, po by carbohydrate tolerance test; type: functional, organism-based; set-up: dose 100 mg/kg
In short: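 Rats housed at 22 °C under a 12 h light-dark cycle, six per group, then fasted overnight. Basal plasma glucose was measured by glucose oxidase on retro-orbital EDTA blood. Compounds were suspended in normal saline and given orally at 100 mg/kg; controls received saline only. Delta-glycemia was read at 30–120 min, shown as mean SD and compared by ANOVA with Bonferroni.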

[3] = Inhibition of rat intestinal alpha-glucosidase activity

| Structure (SMILES) | inhibition (Rattus norvegicus [1]) [%] | Activity (Rattus norvegicus [2]) | IC50 [3] [µM] |
| --- | --- | --- | --- |
| CC(=O)NC(CC(=O)c1ccc(Br)cc1)c1ccc(F)cc1 (centres undefined) | 2.7 | – | – |
| CC(=O)NC(CC(=O)c1ccc([N+](=O)[O-])cc1)c1ccc(C)cc1 (centres undefined) | 85 | Active | 9.07 |
| CC(=O)NC(CC(=O)c1ccccc1)c1ccc([N+](=O)[O-])cc1 (centres undefined) | 72.2 | – | 25.6 |
| CC(=O)NC(CC(=O)c1ccc(F)cc1)c1ccc(O)cc1 (centres undefined) | 60.1 | – | 72.8 |
| CC(=O)NC(CC(=O)c1ccc(F)cc1)c1ccc(F)cc1 (centres undefined) | 55.1 | – | – |
| CC(=O)NC(CC(=O)c1ccc([N+](=O)[O-])cc1)c1ccc([N+](=O)[O-])cc1 (centres undefined) | 52.7 | – | – |
| C[C@H]1O[C@H](O[C@H]2[C@H](O)[C@@H](O)[C@@H](O[C@H]3[C@H](O)[C@@H](O)[C@H](O)O[C@@H]3CO)O[C@@H]2CO)[C@H](O)[C@@H](O)[C@@H]1N[C@H]1C=C(CO)[C@@H](O)[C@H](O)[C@H]1O | – | Active | – |
| CC(=O)NC(CC(=O)c1ccc(Br)cc1)c1ccc(C)cc1 (centres undefined) | 95.1 | Active | 5.53 |

From ChEMBL document CHEMBL1157494, “Reduction in post-prandial hyperglycemic excursion through alpha-glucosidase inhibition by beta-acetamido carbonyl compounds” (Bioorg Med Chem Lett, 2008)
